Measured values from ChEMBL document CHEMBL3044632, “Synthesis, crystal structure, and biological activity of 4-methyl-1,2,3-thiadiazole-containing 1,2,4-triazolo[3,4-b][1,3,4]thiadiazoles” (J Agric Food Chem, 2010).
≈ marks a conversion by molar mass, not a printed value. Calls of active or inactive are those of the source. No cut-off for these calls is given here.

Experiments:
Puccinia triticina = test: Fungicide activity against Puccinia triticina assessed as growth inhibition at 50 ug/mL at 24 to 26 degC measured after 2 days; type: functional; settings: 48 h, read-out: GI
[1] = tested on: Botryosphaeria berengeriana; test: Fungicide activity against Botryosphaeria berengeriana assessed as growth inhibition at 50 ug/mL at 24 to 26 degC measured after 2 days; type: functional; settings: 48 h, read-out: GI
Tobacco mosaic virus [2] = test: Antiviral activity against Tobacco mosaic virus (TMV) infected leaves assessed as viral inhibition at 500 ug/mL at 25 degC for 72 hr; type: functional
In short: (§1)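 Systemic acquired resistance induction was assayed in a tobacco–TMV system. The antivirus inhibition ratio was calculated from the average number of viral lesions on inoculated leaves, relative to the corresponding control.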

Alternaria solani [3] = test: Fungicide activity against Alternaria solani assessed as growth inhibition at 50 ug/mL at 24 to 26 degC measured after 2 days; type: functional; settings: 48 h, read-out: GI
[4] = tested on: Fusarium oxysporum f. sp. cucumerinum; test: Fungicide activity against Fusarium oxysporum f. cucumerinum assessed as growth inhibition at 24 to 26 degC measured after 2 days; type: functional, organism-based; settings: 48 h
Alternaria solani [5] = test: Fungicide activity against Alternaria solani assessed as growth inhibition at 24 to 26 degC measured after 2 days; type: functional, organism-based; settings: 48 h
Rhizoctonia solani [6] = test: Fungicide activity against Rhizoctonia solani assessed as growth inhibition at 24 to 26 degC measured after 2 days; type: functional, organism-based; settings: 48 h
Nicotiana tabacum [7] = test: Phytotoxicity against Nicotiana tabacum (tobacco) plant at 50 to 500 ug/mL; type: organism-based; settings: in vivo
Thanatephorus cucumeris [8] = test: Fungicide activity against Thanatephorus cucumeris assessed as growth inhibition at 50 ug/mL at 24 to 26 degC measured after 2 days; type: functional; settings: 48 h, read-out: GI
Phytophthora infestans [9] = test: Fungicide activity against Phytophthora infestans assessed as growth inhibition at 50 ug/mL at 24 to 26 degC measured after 2 days; type: functional; settings: 48 h, read-out: GI
Fusarium oxysporum = test: Fungicide activity against Fusarium oxysporum assessed as growth inhibition at 50 ug/mL at 24 to 26 degC measured after 2 days; type: functional; settings: 48 h, read-out: GI
Mycosphaerella arachidis = test: Fungicide activity against Mycosphaerella arachidis assessed as growth inhibition at 50 ug/mL at 24 to 26 degC measured after 2 days; type: functional; settings: 48 h, read-out: GI
Macrophoma = test: Fungicide activity against Macrophoma kuwatsukai assessed as growth inhibition at 24 to 26 degC measured after 2 days; type: functional, organism-based; settings: 48 h
Cercospora beticola = test: Fungicide activity against Cercospora beticola assessed as growth inhibition at 50 ug/mL at 24 to 26 degC measured after 2 days; type: functional; settings: 48 h, read-out: GI
Rhizoctonia solani [10] = test: Fungicide activity against Rhizoctonia solani Kuhn assessed as growth inhibition at 50 ug/mL at 24 to 26 degC measured after 2 days; type: functional; settings: 48 h, read-out: GI
Colletotrichum lagenaria = test: Fungicide activity against Colletotrichum lagenaria assessed as growth inhibition at 50 ug/mL at 24 to 26 degC measured after 2 days; type: functional; settings: 48 h, read-out: GI
Tobacco mosaic virus [11] = test: Antiviral activity against Tobacco mosaic virus (TMV) infected leaves assessed as viral inhibition at 100 ug/mL at 25 degC for 72 hr; type: functional; in short: as §1
Phytophthora infestans [12] = test: Fungicide activity against Phytophthora infestans assessed as growth inhibition at 24 to 26 degC measured after 2 days; type: functional, organism-based; settings: 48 h
Thanatephorus cucumeris [13] = test: Fungicide activity against Thanatephorus cucumeris assessed as growth inhibition at 24 to 26 degC measured after 2 days; type: functional, organism-based; settings: 48 h
Nicotiana tabacum [14] = test: Induction of systemic acquired resistance in Nicotiana tabacum (tobacco) mosaic virus infected Nicotiana tabacum (tobacco) plant at 100 ug/mL at 25 degC for 72 hr; type: functional
In short: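 Tobacco–TMV system used to assess induced resistance. The antiviral inhibition ratio was calculated from the mean number of viral lesions on inoculated leaves, relative to the matching control.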

Tobacco mosaic virus [15] = test: Antiviral activity against Tobacco mosaic virus (TMV) infected leaves assessed as viral inhibition at 50 ug/mL at 25 degC for 72 hr; type: functional; in short: as §1

SMILES: Cc1nnsc1C1=NNC2SC(C(Cl)(Cl)Cl)=NN12 (stereo not drawn)
- inhibition of growth at 50 µg/mL (Puccinia triticina): 78.9%
- inhibition of growth at 50 µg/mL [1]: 83.9%
- inhibition at 500 µg/mL (Tobacco mosaic virus [2]): 27.8%
- inhibition of growth at 50 µg/mL (Alternaria solani [3]): 66.7%
- EC50 [4]: 11.2 µg/mL (≈ 32.6 µM)
- EC50 (Alternaria solani [5]): 14.6 µg/mL (≈ 42.5 µM)
- EC50 (Rhizoctonia solani [6]): 4.1 µg/mL (≈ 11.9 µM)
- Activity (Nicotiana tabacum [7]): Toxic
- inhibition of growth at 50 µg/mL (Thanatephorus cucumeris [8]): 84.8%
- inhibition of growth at 50 µg/mL (Phytophthora infestans [9]): 70.7%
- inhibition of growth at 50 µg/mL (Fusarium oxysporum): 75%
- inhibition of growth at 50 µg/mL (Mycosphaerella arachidis): 63.6%
- EC50 (Macrophoma): 6.4 µg/mL (≈ 18.6 µM)
- inhibition of growth at 50 µg/mL (Cercospora beticola): 71.4%
- inhibition of growth at 50 µg/mL (Rhizoctonia solani [10]): 83.3%
- inhibition of growth at 50 µg/mL (Colletotrichum lagenaria): 64.7%
- inhibition at 100 µg/mL (Tobacco mosaic virus [11]): 33.3%
- EC50 (Phytophthora infestans [12]): 12.5 µg/mL (≈ 36.4 µM)
- EC50 (Thanatephorus cucumeris [13]): 2.5 µg/mL (≈ 7.27 µM)

SMILES: Cc1ccc(NC(=O)c2snnc2C)cc1Cl [TIADINIL]
- Activity (Nicotiana tabacum [14]): 48.92%
- inhibition at 100 µg/mL (Tobacco mosaic virus [11]): 36.6%

SMILES: Cc1nnsc1C1=NNC2SC(c3ccccc3OC(F)(F)F)=NN12 (stereo not drawn)
- inhibition of growth at 50 µg/mL (Puccinia triticina): 0%
- inhibition of growth at 50 µg/mL [1]: 15.4%
- inhibition of growth at 50 µg/mL (Alternaria solani [3]): 4.8%
- Activity (Nicotiana tabacum [7]): Toxic
- inhibition of growth at 50 µg/mL (Thanatephorus cucumeris [8]): 35.7%
- inhibition of growth at 50 µg/mL (Phytophthora infestans [9]): 0%
- inhibition of growth at 50 µg/mL (Fusarium oxysporum): 86%
- inhibition of growth at 50 µg/mL (Mycosphaerella arachidis): 7.7%
- inhibition of growth at 50 µg/mL (Cercospora beticola): 0%
- inhibition of growth at 50 µg/mL (Rhizoctonia solani [10]): 5.6%
- inhibition of growth at 50 µg/mL (Colletotrichum lagenaria): 45.5%
- inhibition at 50 µg/mL (Tobacco mosaic virus [15]): 25%

SMILES: Cc1nnsc1C1=NNC2SC(c3ccc(OC(F)(F)F)cc3)=NN12 (stereo not drawn)
- inhibition of growth at 50 µg/mL (Puccinia triticina): 70%
- inhibition of growth at 50 µg/mL [1]: 17.9%
- inhibition of growth at 50 µg/mL (Alternaria solani [3]): 9.5%
- Activity (Nicotiana tabacum [7]): Toxic
- inhibition of growth at 50 µg/mL (Thanatephorus cucumeris [8]): 30.4%
- inhibition of growth at 50 µg/mL (Phytophthora infestans [9]): 4.8%
- inhibition of growth at 50 µg/mL (Fusarium oxysporum): 44.4%
- inhibition of growth at 50 µg/mL (Mycosphaerella arachidis): 15.4%
- inhibition of growth at 50 µg/mL (Cercospora beticola): 0%
- inhibition of growth at 50 µg/mL (Rhizoctonia solani [10]): 11.1%
- inhibition of growth at 50 µg/mL (Colletotrichum lagenaria): 18.2%
- inhibition at 50 µg/mL (Tobacco mosaic virus [15]): 10.2%

SMILES: Cc1nnsc1C1=NNC2SC(c3cccc([N+](=O)[O-])c3)=NN12 (stereo not drawn)
- inhibition of growth at 50 µg/mL (Puccinia triticina): 10%
- inhibition of growth at 50 µg/mL [1]: 12.8%
- inhibition at 500 µg/mL (Tobacco mosaic virus [2]): 44.4%
- inhibition of growth at 50 µg/mL (Alternaria solani [3]): 9.5%
- Activity (Nicotiana tabacum [7]): Toxic
- inhibition of growth at 50 µg/mL (Thanatephorus cucumeris [8]): 25%
- inhibition of growth at 50 µg/mL (Phytophthora infestans [9]): 54.8%
- inhibition of growth at 50 µg/mL (Fusarium oxysporum): 47.2%
- inhibition of growth at 50 µg/mL (Mycosphaerella arachidis): 7.7%
- inhibition of growth at 50 µg/mL (Cercospora beticola): 0%
- inhibition of growth at 50 µg/mL (Rhizoctonia solani [10]): 11.1%
- inhibition of growth at 50 µg/mL (Colletotrichum lagenaria): 0%
- inhibition at 100 µg/mL (Tobacco mosaic virus [11]): 44.4%

SMILES: COc1ccc(C2=NN3C(c4snnc4C)=NNC3S2)cc1 (stereo not drawn)
- inhibition of growth at 50 µg/mL (Puccinia triticina): 10%
- inhibition of growth at 50 µg/mL [1]: 7.7%
- inhibition of growth at 50 µg/mL (Alternaria solani [3]): 0%
- Activity (Nicotiana tabacum [7]): Toxic
- inhibition of growth at 50 µg/mL (Thanatephorus cucumeris [8]): 46.4%
- inhibition of growth at 50 µg/mL (Phytophthora infestans [9]): 4.8%
- inhibition of growth at 50 µg/mL (Fusarium oxysporum): 44.4%
- inhibition of growth at 50 µg/mL (Mycosphaerella arachidis): 7.7%
- inhibition of growth at 50 µg/mL (Cercospora beticola): 0%
- inhibition of growth at 50 µg/mL (Rhizoctonia solani [10]): 11.1%
- inhibition of growth at 50 µg/mL (Colletotrichum lagenaria): 18.2%
- inhibition at 50 µg/mL (Tobacco mosaic virus [15]): 17.9%

SMILES: Cc1nnsc1C1=NNC2SC(c3ccncc3)=NN12 (stereo not drawn)
- inhibition of growth at 50 µg/mL (Puccinia triticina): 10%
- inhibition of growth at 50 µg/mL [1]: 7.7%
- inhibition of growth at 50 µg/mL (Alternaria solani [3]): 9.5%
- Activity (Nicotiana tabacum [7]): Toxic
- inhibition of growth at 50 µg/mL (Thanatephorus cucumeris [8]): 44.6%
- inhibition of growth at 50 µg/mL (Phytophthora infestans [9]): 0%
- inhibition of growth at 50 µg/mL (Fusarium oxysporum): 44.4%
- inhibition of growth at 50 µg/mL (Mycosphaerella arachidis): 23.1%
- inhibition of growth at 50 µg/mL (Cercospora beticola): 0%
- inhibition of growth at 50 µg/mL (Rhizoctonia solani [10]): 5.7%
- inhibition of growth at 50 µg/mL (Colletotrichum lagenaria): 27.3%
- inhibition at 50 µg/mL (Tobacco mosaic virus [15]): 27%

SMILES: NC(=O)c1ncn([C@@H]2O[C@H](CO)[C@@H](O)[C@H]2O)n1 [RIBAVIRIN]
- inhibition at 500 µg/mL (Tobacco mosaic virus [2]): 37.9%
- Activity (Nicotiana tabacum [14]): inactive
- inhibition at 100 µg/mL (Tobacco mosaic virus [11]): 21.6%
- inhibition at 50 µg/mL (Tobacco mosaic virus [15]): 16.7%

SMILES: CCc1cc(C2=NN3C(c4snnc4C)=NNC3S2)nn1C (stereo not drawn)
- inhibition of growth at 50 µg/mL (Puccinia triticina): 10%
- inhibition of growth at 50 µg/mL [1]: 12.8%
- inhibition of growth at 50 µg/mL (Alternaria solani [3]): 9.5%
- Activity (Nicotiana tabacum [7]): Toxic
- inhibition of growth at 50 µg/mL (Thanatephorus cucumeris [8]): 30.4%
- inhibition of growth at 50 µg/mL (Phytophthora infestans [9]): 4.8%
- inhibition of growth at 50 µg/mL (Fusarium oxysporum): 47.2%
- inhibition of growth at 50 µg/mL (Mycosphaerella arachidis): 7.7%
- inhibition of growth at 50 µg/mL (Cercospora beticola): 0%
- inhibition of growth at 50 µg/mL (Rhizoctonia solani [10]): 19.4%
- inhibition of growth at 50 µg/mL (Colletotrichum lagenaria): 0%
- inhibition at 50 µg/mL (Tobacco mosaic virus [15]): 34.8%
